# Screens (PubChem)
# Compounds with a hit are over-represented: about 2.5% of the library has one in this group of screens.
# ADAM10 inh = human ADAM10 inhibitors, primary screen, biochemical, QFRET, HTS | recombinant ADAM10, EDANS/DABCYL FRET peptide cleavage, 3 h | 0.62% of 370,000 active | AID 720582, 2013 | inhibition, % at 7 µM | Disintegrin and metalloproteinase domain-containing protein 10 (Homo sapiens), O14672;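 active = inhibition above a per-campaign cutoff equal to the mean of compounds falling between control-based bounds plus 3 SD, cut at about 20% in these data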;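 note: 0% = DMSO wells while the 100% control is not disclosed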
# ADAM17 inh = ADAM17 inhibitors, primary screen, biochemical, QFRET. recombinant ADAM17, EDANS/DABCYL FRET peptide cleavage. Disintegrin and metalloproteinase domain-containing protein 17 (Homo sapiens), P78536. 0.83% of 370,000 active. AID 720648, 2013. inhibition, % at 6.95 µM;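 active = inhibition above the mean of compounds lying between control limits plus 3 SD, set per campaign, cut at about 8.5% in these data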;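 note: 0% = DMSO-only wells as the low control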
# GASC-1 inh = inhibitors of GASC-1 histone demethylase, primary screen, biochemical, fluorescence, DELFIA europium; GST-JMJD2C(1-420) H3K9me3 demethylation; Lysine-specific demethylase 4C (Homo sapiens), Q9H3R0; AID 2099, 2009; 0.069% of 330,000 active; inhibition, % at 2.35 µM;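 active = more than half of a compound's replicate wells show inhibition beyond 50%, single wells judged on their own value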;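 note: signal counts dimethyl H3K9 product captured on neutravidin plate; 0% = median of DMSO wells and 100% = 0.3 times that DMSO median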
# Target sequence (Q9H3R0 1-420 limits assumed): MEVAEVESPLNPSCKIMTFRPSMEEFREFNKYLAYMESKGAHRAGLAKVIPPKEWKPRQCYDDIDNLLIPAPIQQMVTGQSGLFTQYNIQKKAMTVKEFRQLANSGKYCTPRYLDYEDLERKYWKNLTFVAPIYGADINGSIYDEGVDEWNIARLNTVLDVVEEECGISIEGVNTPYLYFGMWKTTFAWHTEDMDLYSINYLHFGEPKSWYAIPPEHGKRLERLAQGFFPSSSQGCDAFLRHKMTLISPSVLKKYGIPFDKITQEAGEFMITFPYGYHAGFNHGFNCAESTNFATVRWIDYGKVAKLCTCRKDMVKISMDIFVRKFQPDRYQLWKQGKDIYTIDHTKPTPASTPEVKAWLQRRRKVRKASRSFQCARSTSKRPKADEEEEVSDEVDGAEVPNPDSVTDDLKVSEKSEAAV
# KLK7 zymogen act = proKLK7 zymogen activators, primary screen, biochemical, fluorescence intensity | Kallikrein-7 (Homo sapiens), P49862 | 0.9% of 370,000 active | activation, % at 7 µM | AID 652039, 2013 | purified proKLK7, EDANS-DABCYL substrate fluorescence; 100% is mature enzyme control, 0% vehicle;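 active = activation above the mean of all tested compounds plus 3 SD, computed per campaign excluding outliers beyond control limits, cut at about 13% in these data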
# Target sequence (P49862 whole entry, looked up): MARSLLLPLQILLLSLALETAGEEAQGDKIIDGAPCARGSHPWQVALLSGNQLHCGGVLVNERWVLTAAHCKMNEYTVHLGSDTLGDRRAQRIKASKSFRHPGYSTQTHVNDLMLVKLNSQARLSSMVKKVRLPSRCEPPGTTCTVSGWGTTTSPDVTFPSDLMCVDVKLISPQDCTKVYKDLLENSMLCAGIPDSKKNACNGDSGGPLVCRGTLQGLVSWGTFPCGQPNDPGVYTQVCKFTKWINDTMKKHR
# NR2E3 ag-1 = NR2E3 agonists in two-hybrid cells, primary screen, cell-based, luminescence, CHO-S, Gal4-NCOR/VP16-NR2E3; luciferase; 0.35% of 360,000 active; AID 602229, 2012; inhibition of corepressor binding, % at 3.98 µM; Photoreceptor-specific nuclear receptor (Homo sapiens), Q9Y5X4;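 active = inhibition above the mean of all tested compounds plus 3 SD, cut at about 70% in these data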;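 note: 0% = DMSO with NR2E3 transfected cells and 100% = cells lacking NR2E3 construct; higher means lower luciferase signal from less NR2E3 corepressor binding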
# NR2E3 ag-2 = inhibitors of NR2E3-RetCOR corepressor binding, primary screen, NR2E3 agonist project, biochemical, TR-FRET, GST-NR2E3, biotin-RetCOR; Photoreceptor-specific nuclear receptor (Homo sapiens), Q9Y5X4; 1536-well; inhibition of corepressor binding, % at 4.78 µM; 0.12% of 320,000 active; AID 2300, 2010;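 active = percent inhibition above the cutoff of mean plus 3 SD of all tested compounds, set per screening campaign, cut at about 20% in these data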;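 note: 0% = DMSO wells and 100% = biotin wells as full block of FRET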
#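 Material: NR2E3–RetCOR corepressor complex | Quantity: 1.35 nM GST-tagged NR2E3 final | Schedule: 5 h at 4 °C | Replication: Singlicate compound wells | Reagent: RetCOR corepressor, biotinylated, 7 nM | Controls: Biotin wells as high control, 0.6% DMSO wells as low control | Signal: TR-FRET, Eu(K)-anti-GST donor, streptavidin-D2 acceptor, ex 340, em 617/671 nm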
# NR2E3 ag conf = NR2E3 agonist confirmation in cells, cell-based, luminescence, CHO-S two-hybrid | shares compounds with NR2E3 ag-1 | CHO-S mammalian two-hybrid NR2E3-NCOR, luciferase luminescence | inhibition, % at 3.98 µM | 51% of 2,300 active;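 active = average inhibition above a cutoff equal to the mean inhibition of all tested compounds plus one SD, cut at about 70% in these data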;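 note: 0% = DMSO in NR2E3 cells and 100% = DMSO in cells lacking NR2E3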
# VP16 counter = GAL4-VP16 reporter modulators, confirmation, counter-screen for NR2E3 agonist project, cell-based, luminescence, CHO-S, high throughput; shares compounds with NR2E3 ag-1; CHO-S GAL4-VP16 luciferase reporter; inhibition, % at 3.98 µM; 29% of 2,300 active;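 active = mean inhibition above a cutoff equal to the average over all tested compounds plus one standard deviation, cut at about 70% in these data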;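 note: luciferase from a UAS reporter driven by GAL4-VP16 transactivation; 0% = DMSO with VP16-transfected cells and 100% = DMSO with cells lacking VP16; higher means less reporter light so more repression of VP16 activity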
# * hit, by the source's call; i = inactive; ? = inconclusive; . = not tested or not shown.
SMILES,ADAM10 inh,ADAM17 inh,GASC-1 inh,KLK7 zymogen act,NR2E3 ag-1,NR2E3 ag-2,NR2E3 ag conf,VP16 counter
C[C@H](c1ccccc1)N1C[C@@H](COCc2ccccc2)Oc2cc(N3CC[C@@H](N(C)C)C3)ccc2S1(=O)=O,-2,2,.,0,-25,.,.,.
CCN1/C(=C/c2ccc3ccccc3[n+]2CC)C=Cc2ccccc21,-11,0,-4,0,88*,-9,98*,88*
C[C@H](CO)N1C[C@H](C)[C@H](CN(C)C(=O)Nc2cccc(C(F)(F)F)c2)OCc2cnnn2CCCC1=O,-4,-2,.,0,-5,.,.,.
CCOC(=O)N1CCC(NC(=O)CSCc2nc(-c3ccc(OCC)cc3)oc2C)CC1,-4,-4,-37,0,60,-3,43,33
Oc1ccccc1N=N/C(=N/Nc1ccccc1O)c1ccccc1,6,-3,?,-1,-34,2,.,.
COc1cc(CNc2ncnc3c2ncn3[C@H]2CN(CCN3CCOCC3)C[C@@H](CO)O2)cc(OC)c1OC,-10,-2,.,0,9,.,.,.
Cc1csc2ncnc(NC3CCN(Cc4ccccc4)CC3)c12,-4,-1,-5,0,81*,2,95*,86*
Cc1cccc(C)c1OCc1cc(C(=O)N(Cc2c(C)nn(C)c2C)C2CC2)no1,-2,-2,-1,0,62,-3,61,58
CC1=C(C#N)C(c2ccc(O)cc2)C2=C(CC(C)(C)CC2=O)N1 (stereo unspecified),-181,-61,10,5,-10,0,.,.
O=C(Sc1cccc2cccnc12)c1ccccc1Br,1,2,4,0,100*,-5,-24,-39
O=C(OCCOc1ccc(Cl)cc1)c1cc(S(=O)(=O)N2CCCCC2)ccc1N1CCOCC1,-10,4,.,0,51,.,73*,51
Cc1[nH]c2ccc3ncccc3c2c1C,-5,1,5,0,1,1,.,.
CCn1c(O)c(N=NC(=O)CNC(=O)c2cccnc2)c2ccccc21,-7,-2,.,0,4,.,.,.
O=C(CCCN1C(=O)S/C(=C\C=C\c2ccccc2)C1=O)Nc1ccc(O)cc1,3,2,3,-1,49,0,0,58
COC[C@H]1CCCN1c1ccc2c(c1)O[C@@H](COCc1ccccc1)CN([C@H](C)c1ccccc1)S2(=O)=O,-13,-2,.,0,1,.,.,.
CSC(=Nc1ccccc1)N=C(SCc1ccccc1)N(C)C,-6,-5,.,0,86*,.,87*,53
O=C(Nc1ccc2c(c1)OCO2)NC1(C(F)(F)F)Oc2ccccc2O1,-24,-13,1,1,-23,-4,.,.
CC1Cc2cc(S(=O)(=O)N3CCC(C(=O)N4CCN(c5ccccc5F)CC4)CC3)ccc2N1C(=O)C1CC1 (stereo unspecified),12,2,-12,1,74*,0,46,45
COc1cccc2sc(N3CCN(C(=O)c4ccc([N+](=O)[O-])o4)CC3)nc12,.,.,-4,.,63,1,42,34
O=Nc1ccc(O)c2ncccc12,10,6,2,0,55,-5,58,21
CC(=O)N1CCOC12CCN(Cc1ccccc1)CC2,-7,-2,.,0,-33,.,.,.
CN(c1ccccc1)c1ccc(/C=C(/CCC(=O)O)c2nc3ccccc3s2)cc1[N+](=O)[O-],15,-1,.,0,67,.,26,44
Cc1ccc2c(CN3CCOCC3)cc(=O)oc2c1C,-1,-2,-3,0,-24,-1,.,.
COc1ccc(NC(=O)C2Cc3c(-c4ccccc4)ccnc3O2)cc1OC (stereo unspecified),.,.,.,.,78*,.,80*,71*
N#Cc1cc2c(nc1SCC(=O)N1CCCCC1)CCCC2,-3,-4,3,0,-15,2,.,.
SMILES,ADAM10 inh,ADAM17 inh,GASC-1 inh,KLK7 zymogen act,NR2E3 ag-1,NR2E3 ag-2,NR2E3 ag conf,VP16 counter
C/C(=N\NC(=S)NCc1ccccc1)c1ccc2ccccc2c1,-1,-3,-1,-1,58,2,-28,-57
O=C(CSc1ncccc1C(=O)O)Nc1ccc2c(c1)OCCO2,-2,-1,1,0,66,-4,-6,3
Cc1ccnc(NC(=O)CSc2cc(=O)n(C)c3ccccc23)c1,-18,-4,-3,1,67,-2,89*,20
CNc1nc(NCc2ccc(C)cc2C)c2sccc2n1,-11,-3,.,0,50,.,28,28
COc1ccc(CCN(C)C(=O)Cc2ccc(-c3ccccc3)cc2)cc1OC,1,1,10,0,85*,2,85*,60
c1ccc(CSc2nccc(-c3ccco3)n2)cc1,-7,-2,4,0,-21,1,.,.
C=CCOC(=O)N1CCN(C(=O)c2ccc3c(c2)nc(C)n3C2CCCC2)CC1,3,1,.,1,.,.,.,.
COc1cc(CN(C)c2ncnc3sccc23)ccc1OC(F)F,-3,-1,7,0,84*,3,74*,61
CC1(C(=O)NS(=O)(=O)c2ccc3ccccc3c2)CCN1C(=O)Cc1ccc(-c2ccccc2)cc1 (stereo unspecified),4,2,.,-1,48,.,11,6
CN(C)S(=O)(=O)Oc1cccc(C(=O)Nc2cccc(Cl)c2)c1,9,7,-9,0,-17,1,.,.
CC1=NN(C(N)=S)C(=O)C1N=Nc1ccccc1C (stereo unspecified),13,4,-15,0,74*,-5,-2,-35
